The values below come from ChEMBL document CHEMBL3525946, “Species comparison of in vivo P-glycoprotein-mediated brain efflux using mdr1a-deficient rats and mice” (Drug Metab Dispos, 2012).

Data set [1] can be described thus: Total brain to plasma partition coefficient of the compound in mdr1a-deficient rat at 6 mg/kg/day administered through continuous minipump treatment for 3 days. The data set is classed as ADME, organism-based. Particulars: brain and plasma, other: continuous minipump. In short, it runs like this: (§1)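 Kp is total brain concentration divided by total plasma concentration at steady state. Measured after a 3-day subcutaneous osmotic minipump infusion in mdr1a-deficient or wild-type rats or mice, n=3-5. Concentrations determined by UPLC-MS in plasma and in whole-brain homogenate (70% acetonitrile). Mean ± SEM.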

Data set [2] is described as follows: Total drug level in mdr1a-deficient rat brain at 6 mg/kg/day administered through continuous minipump treatment for 3 days by UPLC-MS analysis. The class given is ADME, organism-based. Particulars: other: continuous minipump, read-out: Drug uptake. In short, it runs like this:
(§2)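 Subcutaneous osmotic minipump infusion for 3 days to steady state, implanted under isoflurane (rats 10 µl/h, mice 1 µl/h). Mdr1a-deficient (SD-Abcb1a knockout rats; Crl:CF1-Abcb1a mutant mice) and wild-type animals, n=3-5 per group. After decapitation, EDTA plasma and whole brain (homogenized 1:4 in 70% acetonitrile) were precipitated with internal standard. Parent and metabolites quantified by UPLC-MS. Mean ± SEM.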

Data set [3] can be described thus: Total brain to plasma partition coefficient of the compound in wild type Sprague-Dawley rat expressing Abcb1a at 6 mg/kg/day administered through continuous minipump treatment for 3 days. The class given is ADME, organism-based. The following applies: brain and plasma, other: continuous minipump. The method in brief:
as §1

The nature of data set [4]: Percentage unbound in Crl:NMRI(Han) mouse plasma at 1 uM after 5 hrs by equilibrium dialysis method. The data set is classed as ADME, cell-free. In short, it runs like this: (§3)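 Equilibrium dialysis (12-14 kDa membrane) of plasma or brain homogenate from naïve male Sprague-Dawley rats or Crl:NMRI(Han) mice. Donor side spiked to 1 µM final; receiver phosphate buffer pH 7.4; 37°C for 5 h. Buffer phase quantified by LC-MS. Brain fu corrected for homogenate dilution to intact tissue. Mean of two independent determinations.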
A general note: In equilibrium dialysis only unbound substance equilibrates across the membrane.

Data set [5] is described as follows: Total plasma concentration in mdr1a-deficient Sprague-Dawley rat at 6 mg/kg/day administered through continuous minipump treatment for 3 days by UPLC-MS analysis. The class given is ADME, organism-based. The following applies: other: continuous minipump. The method in brief: as §2
Data set [6] in a line: Total drug level in wild type Crl:CF1 mouse brain expressing Abcb1a mutant at 3 mg/kg/day administered through continuous minipump treatment for 3 days by UPLC-MS analysis. Particulars: other: continuous minipump, read-out: Drug uptake. The class given is ADME, organism-based. In short, it runs like this:
as §2

Data set [7] can be described thus: Unbound brain to plasma partition coefficient of the compound in wild type Crl:CF1 mouse expressing Abcb1a mutant at 3 mg/kg/day administered through continuous minipump treatment for 3 days. The data set is classed as ADME, organism-based. The following applies: other: continuous minipump, read-out: K(p,uu,brain). In short, it runs like this: (§4)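 Kp,uu is (Cbrain,total × fu,brain)/(Cplasma,total × fu,plasma). Total concentrations were measured at steady state after a 3-day subcutaneous minipump infusion in knockout or wild-type animals. Species-matched free fractions came from 5 h, 37°C equilibrium dialysis at 1 µM in naïve plasma and brain homogenate.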

The nature of data set [8]: Unbound brain to plasma partition coefficient of the compound in mdr1a-deficient mouse at 3 mg/kg/day administered through continuous minipump treatment for 3 days. Particulars: other: continuous minipump, read-out: K(p,uu,brain). The class given is ADME, organism-based. The method in brief:
as §4

Data set [9] is described as follows: Total plasma concentration in wild type Sprague-Dawley rat expressing Abcb1a at 6 mg/kg/day administered through continuous minipump treatment for 3 days by UPLC-MS analysis. The class given is ADME, organism-based. Particulars: other: continuous minipump. In short, it runs like this: as §2
Data set [10] in a line: Total brain to plasma partition coefficient of the compound in mdr1a-deficient mouse at 3 mg/kg/day administered through continuous minipump treatment for 3 days. Particulars: other: continuous minipump. The class given is ADME, organism-based. The method in brief:
as §1

The nature of data set [11]: Percentage unbound in Sprague-Dawley rat brain at 1 uM after 5 hrs by equilibrium dialysis method. The class given is ADME, tissue-based. In short, it runs like this:
as §3

Data set [12] is described as follows: Total plasma concentration in mouse at 3 mg/kg/day administered through continuous minipump treatment for 3 days by UPLC-MS analysis. The data set is classed as ADME, organism-based. Particulars: other: continuous minipump. In short, it runs like this:
as §2

Data set [13] is described as follows: Total plasma concentration in wild type Crl:CF1 mouse expressing Abcb1a mutant at 3 mg/kg/day administered through continuous minipump treatment for 3 days by UPLC-MS analysis. The following applies: other: continuous minipump. The data set is classed as ADME, organism-based. The method in brief:
as §2

Data set [14] can be described thus: Unbound brain to plasma partition coefficient of the compound in mdr1a-deficient rat at 6 mg/kg/day administered through continuous minipump treatment for 3 days. The class given is ADME, organism-based. The following applies: other: continuous minipump, read-out: K(p,uu,brain). In short, it runs like this: as §4
Data set [15] can be described thus: Total drug level in wild type Sprague-Dawley rat brain expressing Abcb1a at 6 mg/kg/day administered through continuous minipump treatment for 3 days by UPLC-MS analysis. The data set is classed as ADME, organism-based. The following applies: other: continuous minipump, read-out: Drug uptake. The method in brief:
as §2

Data set [16] can be described thus: Unbound brain to plasma partition coefficient of the compound in wild type Sprague-Dawley rat expressing Abcb1a at 6 mg/kg/day administered through continuous minipump treatment for 3 days. The data set is classed as ADME, organism-based. The following applies: other: continuous minipump, read-out: K(p,uu,brain). In short, it runs like this: as §4
Data set [17] is described as follows: Total drug level in mdr1a-deficient mouse brain at 3 mg/kg/day administered through continuous minipump treatment for 3 days by UPLC-MS analysis. The data set is classed as ADME, organism-based. Particulars: other: continuous minipump, read-out: Drug uptake. In short, it runs like this:
as §2

The nature of data set [18]: Total brain to plasma partition coefficient of the compound in wild type Crl:CF1 mouse expressing Abcb1a mutant at 3 mg/kg/day administered through continuous minipump treatment for 3 days. The data set is classed as ADME, organism-based. Particulars: other: continuous minipump. The method in brief: as §1
Data set [19] is described as follows: Percentage unbound in Sprague-Dawley rat plasma at 1 uM after 5 hrs by equilibrium dialysis method. The data set is classed as ADME, cell-free. The method in brief:
as §3

Data set [20] is described as follows: Percentage unbound in Crl:NMRI(Han) mouse brain at 1 uM after 5 hrs by equilibrium dialysis method. The class given is ADME, tissue-based. In short, it runs like this: as §3
Data set [21] in a line: Total plasma concentration in wild type Sprague-Dawley rat expressing Abcb1a at 5 mg/kg/day administered through continuous minipump treatment for 3 days by UPLC-MS analysis. The data set is classed as ADME, organism-based. The following applies: other: continuous minipump. In short, it runs like this:
(§5)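 Drug was infused subcutaneously by osmotic minipump for 3 days to steady state, at 1 µl/h in mice and 10 µl/h in rats, with doses derived from body weight and delivery rate. Animals were decapitated. Plasma came from EDTA trunk blood spun at 5000 g for 10 min at 4 °C. Whole brain was homogenised 1:4 in 70% acetonitrile and the supernatant kept. Samples were protein-precipitated with internal standard and analysed by UPLC. n=3-5, mean ± SEM.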

A short description of data set [22]: Total drug level in mdr1a-deficient mouse brain at 4 mg/kg/day administered through continuous minipump treatment for 3 days by UPLC-MS analysis. The class given is ADME, organism-based. Particulars: other: continuous minipump, read-out: Drug uptake. The method in brief:
as §5

Data set [23] is described as follows: Total drug level in mdr1a-deficient rat brain at 5 mg/kg/day administered through continuous minipump treatment for 3 days by UPLC-MS analysis. The data set is classed as ADME, organism-based. Particulars: other: continuous minipump, read-out: Drug uptake. The method in brief:
as §5

Data set [24] in a line: Total brain to plasma partition coefficient of the compound in mdr1a-deficient mouse at 4 mg/kg/day administered through continuous minipump treatment for 3 days. The following applies: other: continuous minipump.
Data set [25] is described as follows: Total drug level in wild type Sprague-Dawley rat brain expressing Abcb1a at 5 mg/kg/day administered through continuous minipump treatment for 3 days by UPLC-MS analysis. The data set is classed as ADME, organism-based. Particulars: other: continuous minipump, read-out: Drug uptake. The method in brief:
as §5

Data set [26] in a line: Total brain to plasma partition coefficient of the compound in wild type Crl:CF1 mouse expressing Abcb1a mutant at 4 mg/kg/day administered through continuous minipump treatment for 3 days. The following applies: brain and plasma, other: continuous minipump.
A short description of data set [27]: Unbound brain to plasma partition coefficient of the compound in mdr1a-deficient rat at 5 mg/kg/day administered through continuous minipump treatment for 3 days. Particulars: other: continuous minipump, read-out: K(p,uu,brain). The class given is ADME, organism-based. The method in brief:
(§6)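 Kp,uu = Cbrain,total × fu,brain / Cplasma,total × fu,plasma, using steady-state totals from 3-day subcutaneous minipump infusion. Free fractions came from equilibrium dialysis (12-14 kDa membrane) of naive Sprague-Dawley rat or NMRI mouse plasma or brain homogenate spiked to 1 µM final, against pH 7.4 phosphate buffer for 5 h at 37 °C, read by LC-MS and corrected for brain dilution. fu is the mean of two determinations.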

A short description of data set [28]: Total drug level in wild type Crl:CF1 mouse brain expressing Abcb1a mutant at 4 mg/kg/day administered through continuous minipump treatment for 3 days by UPLC-MS analysis. The following applies: other: continuous minipump, read-out: Drug uptake. The class given is ADME, organism-based. The method in brief:
as §5

Data set [29] in a line: Total plasma concentration in mdr1a-deficient rat at 5 mg/kg/day administered through continuous minipump treatment for 3 days by UPLC-MS analysis. The class given is ADME, organism-based. The following applies: other: continuous minipump. The method in brief: as §5
The nature of data set [30]: Total plasma concentration in wild type Crl:CF1 mouse expressing Abcb1a mutant at 4 mg/kg/day administered through continuous minipump treatment for 3 days by UPLC-MS analysis. The data set is classed as ADME, organism-based. The following applies: other: continuous minipump. In short, it runs like this: as §5
The nature of data set [31]: Unbound brain to plasma partition coefficient of the compound in wild type Crl:CF1 mouse expressing Abcb1a mutant at 4 mg/kg/day administered through continuous minipump treatment for 3 days. The data set is classed as ADME, organism-based. Particulars: other: continuous minipump, read-out: K(p,uu,brain). The method in brief: as §6
Data set [32] in a line: Unbound brain to plasma partition coefficient of the compound in wild type Sprague-Dawley rat expressing Abcb1a at 5 mg/kg/day administered through continuous minipump treatment for 3 days. The class given is ADME, organism-based. Particulars: other: continuous minipump, read-out: K(p,uu,brain). The method in brief: as §6
Data set [33] is described as follows: Total brain to plasma partition coefficient of the compound in mdr1a-deficient Sprague-Dawley rat at 5 mg/kg/day administered through continuous minipump treatment for 3 days. The following applies: brain and plasma, other: continuous minipump.
A short description of data set [34]: Unbound brain to plasma partition coefficient of the compound in mdr1a-deficient mouse at 4 mg/kg/day administered through continuous minipump treatment for 3 days. The class given is ADME, organism-based. Particulars: other: continuous minipump, read-out: K(p,uu,brain). The method in brief:
as §6

Data set [35] in a line: Total plasma concentration in mdr1a-deficient mouse at 4 mg/kg/day administered through continuous minipump treatment for 3 days by UPLC-MS analysis. The data set is classed as ADME, organism-based. Particulars: other: continuous minipump. In short, it runs like this: as §5
The nature of data set [36]: Total brain to plasma partition coefficient of the compound in wild type Sprague-Dawley rat expressing Abcb1a at 5 mg/kg/day administered through continuous minipump treatment for 3 days. The following applies: brain and plasma, other: continuous minipump.

Turning to `O=C1CCc2ccc(OCCCCN3CCN(c4cccc(Cl)c4Cl)CC3)cc2N1` [ARIPIPRAZOLE], the Kp (in general, tissue or fluid exposure divided by exposure in the circulation) at 72 h turned out to be 0.64 in [1], 0.19 in data set [3], 1.3 in data set [10] and 0.49 in data set [18]. The concentration at 72 h in data set [2] turned out to be 14 ng/g; in [5], 22 ng/mL; in [6], 25 ng/g; in data set [9] it was 18 ng/mL; in data set [12], 32 ng/mL; in [13] it was 51 ng/mL. For the same compound, the concentration at 72 h turned out to be 3 ng/g in [15] and 41 ng/g in data set [17]. For the same compound, the unbound share (fraction unbound) – broadly, the share of the substance not bound to proteins or other matrix – at 5 h, 1 µM in [4] amounted to 0.002; in data set [11], 0.001; in [19], 0.001; in data set [20] it was 0.001. Moreover, the Kp uu at 72 h is 0.25 in data set [7], 0.64 in [8], 0.64 in data set [14] and 0.19 in [16].

As for `Cc1nc2n(c(=O)c1CCN1CCC(c3noc4cc(F)ccc34)CC1)CCCC2` [RISPERIDONE], the concentration at 72 h stood at 194 ng/mL in data set [21]; 149 ng/g in [22]; 295 ng/g in data set [23]; 41 ng/g in [25]; 21 ng/g in data set [28]; 168 ng/mL in data set [29]. The concentration at 72 h in [30] is 43 ng/mL; in [35], 40 ng/mL. Further, the free fraction (fraction unbound) at 5 h, 1 µM worked out at 0.27 in data set [4], 0.09 in [11], 0.11 in [19] and 0.058 in data set [20]. Moreover, the Kp at 72 h in data set [24] worked out at 3.8; in [26] it was 0.52; in data set [33], 1.9; in data set [36], 0.22. Besides, the Kp uu at 72 h in [27] was found to be 1.4; in data set [31], 0.11; in data set [32], 0.17; in data set [34], 0.81.
